pEC50, pIC50: −log10 of the molar value.
What was measured:
[1] = tested on: Respiratory syncytial virus; assay: Antiviral activity against RSV Long in human HeLa cells assessed as protection against virus-induced cytopathicity; assay type: functional, organism-based
In short: (§1)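 Confluent cell monolayers inoculated with 100 CCID₅₀ virus. After 1-2 h adsorption, residual virus removed and cultures incubated with varying compound concentrations. Cytopathicity scored once it reached completion in untreated infected controls. EC₅₀ = dose reducing virus-induced cytopathogenicity by 50%.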

[2] = tested on: Vesicular stomatitis virus; assay: Antiviral activity against VSV in human HeLa cells assessed as protection against virus-induced cytopathicity; assay type: functional, organism-based
[3] = tested on: Human immunodeficiency virus 1; assay: Antiviral activity against HIV1 3B in human CEM cells assessed as protection against virus-induced cytopathicity after 4 days; assay type: functional, organism-based; conditions: Human immunodeficiency virus 1, 3B, CCRF-CEM, 96 h
In short: (§2)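 CEM cells (~3 × 10⁵ cells/mL) infected with ~100 CCID₅₀ per mL of HIV-1 (IIIB) or HIV-2 (ROD), then seeded into wells containing compound dilutions. After 4 days at 37 °C, syncytium (giant cell) formation was examined microscopically. EC₅₀ = concentration protecting CEM cells from HIV cytopathicity by 50%.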

[4] = tested on: Human immunodeficiency virus 2; assay: Antiviral activity against HIV2 ROD in human CEM cells assessed as protection against virus-induced cytopathicity after 4 days; assay type: functional, organism-based; conditions: Human immunodeficiency virus 2, ROD, CCRF-CEM, 96 h; in short: as §2
L1210 = assay: Antiproliferative activity against mouse L1210 cells after 2 days; assay type: cell-based; conditions: L1210, 48 h
In short: (§3)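 Cells seeded at 5 × 10⁴ to 7.5 × 10⁴ cells/200 µL with or without serial compound dilutions; incubated at 37 °C for 2 days (L1210) or 3 days (Molt4/C8, CEM). Cell numbers counted with a Coulter counter. CC₅₀ = concentration reducing proliferation by 50% versus untreated controls, read from plots of cell number (% of control) against concentration. Means of at least two independent experiments.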

[5] = Antiproliferative activity against human Molt4/C8 cells after 3 days; assay type: cell-based; conditions: MOLT-4, 72 h; in short: as §3
CCRF-CEM = assay: Antiproliferative activity against human CEM cells after 3 days; assay type: cell-based; conditions: 72 h; in short: as §3
[6] = tested on: Human immunodeficiency virus 1; assay: Antiviral activity against HIV1 with reverse transcriptase L100I mutation in human CEM cells assessed as protection against virus-induced cytopathicity; assay type: functional, organism-based; conditions: Human immunodeficiency virus 1, CCRF-CEM
In short: (§4)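 CEM cells (~3 × 10⁵ cells/mL) were infected with ~100 CCID₅₀ virus per mL and seeded with serial compound dilutions. After 4 days at 37 °C, syncytium (giant cell) formation was scored microscopically. EC₅₀ is the concentration giving 50% protection against virus cytopathicity.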

[7] = tested on: Human immunodeficiency virus 1; assay: Antiviral activity against HIV1 with reverse transcriptase K103N mutation in human CEM cells assessed as protection against virus-induced cytopathicity; assay type: functional, organism-based; conditions: Human immunodeficiency virus 1, CCRF-CEM; in short: as §4
[8] = tested on: Human immunodeficiency virus 1; assay: Antiviral activity against HIV1 with reverse transcriptase Y181C mutation in human CEM cells assessed as protection against virus-induced cytopathicity; assay type: functional, organism-based; conditions: Human immunodeficiency virus 1, CCRF-CEM; in short: as §4
[9] = tested on: Human immunodeficiency virus 1; assay: Antiviral activity against HIV1 with reverse transcriptase Y181I mutation in human CEM cells assessed as protection against virus-induced cytopathicity; assay type: functional, organism-based; conditions: Human immunodeficiency virus 1, CCRF-CEM; in short: as §4
[10] = tested on: Human immunodeficiency virus 1; assay: Antiviral activity against HIV1 with reverse transcriptase Y188L mutation in human CEM cells assessed as protection against virus-induced cytopathicity; assay type: functional, organism-based; conditions: Human immunodeficiency virus 1, CCRF-CEM; in short: as §4
[11] = molecular target: Human immunodeficiency virus type 1 reverse transcriptase (Human immunodeficiency virus 1, UniProt Q72547); assay: Inhibition of HIV1 reverse transcriptase p66/p51; conditions: read-out: IC50
[12] = molecular target: Human immunodeficiency virus type 1 reverse transcriptase (Human immunodeficiency virus 1, UniProt Q72547, L100I); assay: Inhibition of HIV1 reverse transcriptase p66/p51 L100I mutant; conditions: read-out: IC50
In short: (§5)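 Substrate was 0.5 µg poly(rA)/oligo(dT) 10:1 (0.3 µM 3′-OH ends) with 10 µM [³H]dTTP, at 37 °C. Acid-precipitable radioactivity was counted on GF/C filters after TCA washes.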

[13] = molecular target: Human immunodeficiency virus type 1 reverse transcriptase (Human immunodeficiency virus 1, UniProt Q72547, K103N); assay: Inhibition of HIV1 reverse transcriptase p66/p51 K103N mutant; conditions: read-out: IC50; in short: as §5
[14] = molecular target: Human immunodeficiency virus type 1 reverse transcriptase (Human immunodeficiency virus 1, UniProt Q72547, Y181I); assay: Inhibition of HIV1 reverse transcriptase p66/p51 Y181I mutant; conditions: read-out: IC50; in short: as §5
[15] = Cytotoxicity against human HeLa cells assessed as drug level causing microscopically detectable alteration of normal cell morphology after 3 days; assay type: cell-based
In short: (§6)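 Serial compound dilutions added to confluent HeLa or Vero monolayers. MCC = minimum concentration causing microscopically detectable alteration of cell morphology after 3 days of incubation.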

[16] = Cytotoxicity against african green monkey Vero cells assessed as drug level causing microscopically detectable alteration of normal cell morphology after 3 days; assay type: cell-based; conditions: chlorocebus sabaeus; in short: as §6
Coxsackievirus B4 [17] = assay: Antiviral activity against Coxsackievirus B4 in human HeLa cells assessed as protection against virus-induced cytopathicity; assay type: functional, organism-based; conditions: Enterovirus B; in short: as §1
Coxsackievirus B4 [18] = assay: Antiviral activity against Coxsackievirus B4 in african green monkey Vero cells assessed as protection against virus-induced cytopathicity; assay type: functional, organism-based; conditions: Enterovirus B; in short: as §1
Human respirovirus 3 = assay: Antiviral activity against Parainfluenza virus type 3 in african green monkey Vero cells assessed as protection against virus-induced cytopathicity; assay type: functional, organism-based; conditions: Human respirovirus 3, Vero; in short: as §1
[19] = tested on: Mammalian orthoreovirus 1; assay: Antiviral activity against Reovirus 1 in african green monkey Vero cells assessed as protection against virus-induced cytopathicity; assay type: functional, organism-based; conditions: Mammalian orthoreovirus 1, Vero; in short: as §1
Sindbis virus = assay: Antiviral activity against Sindbis virus in african green monkey Vero cells assessed as protection against virus-induced cytopathicity; assay type: functional, organism-based; in short: as §1
Punta Toro virus = assay: Antiviral activity against Punta Toro virus in african green monkey Vero cells assessed as protection against virus-induced cytopathicity; assay type: functional, organism-based; in short: as §1
[20] = Cytotoxicity against human HEL cells assessed as drug level causing microscopically detectable alteration of normal cell morphology after 3 days; assay type: cell-based
Human alphaherpesvirus 1 [21] = assay: Antiviral activity against HSV1 KOS in human HEL cells assessed as protection against virus-induced cytopathicity; assay type: functional, organism-based; conditions: Human alphaherpesvirus 1, KOS
Human alphaherpesvirus 2 = assay: Antiviral activity against HSV2 G in human HEL cells assessed as protection against virus-induced cytopathicity; assay type: functional, organism-based; conditions: Human alphaherpesvirus 2, strain G; in short: as §1
Vaccinia virus = assay: Antiviral activity against Vaccinia virus Lederle in human HEL cells assessed as protection against virus-induced cytopathicity; assay type: functional, organism-based; conditions: Orthopoxvirus vaccinia
[22] = tested on: Vesicular stomatitis virus; assay: Antiviral activity against VSV in human HEL cells assessed as protection against virus-induced cytopathicity; assay type: functional, organism-based
Human alphaherpesvirus 1 [23] = assay: Antiviral activity against thymidine kinase deficient and acyclovir resistant HSV1 KOS in human HEL cells assessed as protection against virus-induced cytopathicity; assay type: functional, organism-based; conditions: Human alphaherpesvirus 1, KOS
[24] = Cytotoxicity against MDCK cells assessed as drug level causing microscopically detectable alteration of normal cell morphology; assay type: cell-based, Canis lupus familiaris; conditions: dog
[25] = Cytotoxicity against MDCK cells by MTS assay; assay type: cell-based, Canis lupus familiaris; conditions: dog
Influenza A virus [26] = assay: Antiviral activity against influenza H1N1 virus in MDCK cells assessed as reduction of virus-induced cytopathicity by visual cytopathic effect scoring method; assay type: functional, organism-based
Influenza A virus [27] = assay: Antiviral activity against influenza H1N1 virus in MDCK cells assessed as reduction of virus-induced cytopathicity by MTS method; assay type: functional, organism-based; conditions: Influenza A virus, H1N1, MDCK
Influenza A virus H3N2 [28] = assay: Antiviral activity against influenza H3N2 virus in MDCK cells assessed as reduction of virus-induced cytopathicity by visual cytopathic effect scoring method; assay type: functional, organism-based
Influenza A virus H3N2 [29] = assay: Antiviral activity against influenza H3N2 virus in MDCK cells assessed as reduction of virus-induced cytopathicity by MTS method; assay type: functional, organism-based
Influenza B virus [30] = assay: Antiviral activity against influenza B virus in MDCK cells assessed as reduction of virus-induced cytopathicity by visual cytopathic effect scoring method; assay type: functional, organism-based
Influenza B virus [31] = assay: Antiviral activity against influenza B virus in MDCK cells assessed as reduction of virus-induced cytopathicity by MTS method; assay type: functional, organism-based
[32] = Cytotoxicity against feline CRFK cells by MTS assay; assay type: cell-based, Felis catus; conditions: cat
Feline coronavirus = assay: Antiviral activity against Feline coronavirus in feline […] cells assessed as inhibition of virus-induced cytopathicity; assay type: functional, organism-based; conditions: Alphacoronavirus 1
Felid alphaherpesvirus 1 = assay: Antiviral activity against Feline herpesvirus in feline […] cells assessed as inhibition of virus-induced cytopathicity; assay type: functional, organism-based

Question: With `Cc1cc(C)cc(S(=O)(=O)c2c(C(=O)NC(C)CS(N)(=O)=O)[nH]c3ccc(Cl)cc23)c1` (stereo unspecified) as the molecule, how does the pEC50 [1] read?
Answer: The pEC50 was less than 4.70.

Question: What about the pEC50 [2] of the same molecule?
Answer: Its pEC50 is less than 4.70.

Question: And the pEC50 [3]?
Answer: The pEC50 was 8.64.

Question: And the pEC50 [4]?
Answer: The pEC50 was less than 5.00.

Question: What about the pIC50 (L1210) of the same molecule?
Answer: Its pIC50 is 4.82.

Question: What about the pIC50 [5] of the same molecule?
Answer: Its pIC50 is 5.06.

Question: And the pIC50 (CCRF-CEM)?
Answer: Its pIC50 is 4.89.

Question: What about the pIC50 [6] of the same molecule?
Answer: Its pIC50 is 8.70.

Question: What about the pIC50 [7] of the same molecule?
Answer: Its pIC50 is 7.44.

Question: And the pIC50 [8]?
Answer: The pIC50 was 6.41.

Question: What about the pIC50 [9] of the same molecule?
Answer: Its pIC50 is less than 6.00.

Question: And the pIC50 [10]?
Answer: The pIC50 was less than 6.00.

Question: And the pIC50 [11]?
Answer: Its pIC50 is 9.40.

Question: And the pIC50 [12]?
Answer: Its pIC50 is 8.40.

Question: And the pIC50 [13]?
Answer: The pIC50 was 6.63.

Question: What about the pIC50 [14] of the same molecule?
Answer: The pIC50 was 5.71.

Question: And the MCC at 72 h [15]?
Answer: Its MCC at 72 h is 100 µM.

Question: What about the MCC at 72 h [16] of the same molecule?
Answer: The MCC at 72 h was no less than 20 µM.

Question: What about the pEC50 (Coxsackievirus B4 [17]) of the same molecule?
Answer: The pEC50 was 5.52.

Question: What about the pEC50 (Coxsackievirus B4 [18]) of the same molecule?
Answer: The pEC50 was 4.92.

Question: And the pEC50 (Human respirovirus 3)?
Answer: Its pEC50 is less than 4.70.

Question: And the pEC50 [19]?
Answer: The pEC50 was 4.70.

Question: What about the pEC50 (Sindbis virus) of the same molecule?
Answer: The pEC50 was less than 4.70.

Question: And the pEC50 (Punta Toro virus)?
Answer: Its pEC50 is less than 4.70.

Question: What about the MCC at 72 h [20] of the same molecule?
Answer: Its MCC at 72 h is 20 µM.

Question: What about the pEC50 (Human alphaherpesvirus 1 [21]) of the same molecule?
Answer: The pEC50 was less than 5.40.

Question: What about the pEC50 (Human alphaherpesvirus 2) of the same molecule?
Answer: Its pEC50 is less than 5.40.

Question: And the pEC50 (Vaccinia virus)?
Answer: Its pEC50 is less than 5.40.

Question: And the pEC50 [22]?
Answer: Its pEC50 is less than 5.40.

Question: And the pEC50 (Human alphaherpesvirus 1 [23])?
Answer: The pEC50 was less than 5.40.

Question: What about the MCC [24] of the same molecule?
Answer: The MCC was 20 µM.

Question: And the CC50 [25]?
Answer: The CC50 was 12.2 µM.

Question: What about the pEC50 (Influenza A virus [26]) of the same molecule?
Answer: Its pEC50 is less than 5.40.

Question: What about the pEC50 (Influenza A virus [27]) of the same molecule?
Answer: Its pEC50 is less than 5.40.

Question: And the pEC50 (Influenza A virus H3N2 [28])?
Answer: The pEC50 was less than 5.40.

Question: And the pEC50 (Influenza A virus H3N2 [29])?
Answer: Its pEC50 is less than 5.40.

Question: And the pEC50 (Influenza B virus [30])?
Answer: Its pEC50 is less than 5.40.

Question: What about the pEC50 (Influenza B virus [31]) of the same molecule?
Answer: Its pEC50 is less than 5.40.

Question: What about the CC50 [32] of the same molecule?
Answer: The CC50 was 11.1 µM.

Question: And the pEC50 (Feline coronavirus)?
Answer: The pEC50 was less than 5.40.

Question: And the pEC50 (Felid alphaherpesvirus 1)?
Answer: Its pEC50 is less than 5.40.
